Measured values from ChEMBL document CHEMBL1799988, “Novel chalcone derivatives as potent Nrf2 activators in mice and human lung epithelial cells” (J Med Chem, 2011).
Calls of active or inactive are those of the source. The calls are words filed in the database; no cut-off is given here.

Experiments:
[1] = molecular target: T1, Nuclear factor erythroid 2-related factor 2 (Homo sapiens) (UniProt Q16236); assay: Induction of Nrf2-mediated GCLM gene expression in human BEAS2B cells at 10 uM after 16 hrs by RT-PCR analysis relative to untreated control; assay type: functional, cell-based
T1 sequence (whole entry): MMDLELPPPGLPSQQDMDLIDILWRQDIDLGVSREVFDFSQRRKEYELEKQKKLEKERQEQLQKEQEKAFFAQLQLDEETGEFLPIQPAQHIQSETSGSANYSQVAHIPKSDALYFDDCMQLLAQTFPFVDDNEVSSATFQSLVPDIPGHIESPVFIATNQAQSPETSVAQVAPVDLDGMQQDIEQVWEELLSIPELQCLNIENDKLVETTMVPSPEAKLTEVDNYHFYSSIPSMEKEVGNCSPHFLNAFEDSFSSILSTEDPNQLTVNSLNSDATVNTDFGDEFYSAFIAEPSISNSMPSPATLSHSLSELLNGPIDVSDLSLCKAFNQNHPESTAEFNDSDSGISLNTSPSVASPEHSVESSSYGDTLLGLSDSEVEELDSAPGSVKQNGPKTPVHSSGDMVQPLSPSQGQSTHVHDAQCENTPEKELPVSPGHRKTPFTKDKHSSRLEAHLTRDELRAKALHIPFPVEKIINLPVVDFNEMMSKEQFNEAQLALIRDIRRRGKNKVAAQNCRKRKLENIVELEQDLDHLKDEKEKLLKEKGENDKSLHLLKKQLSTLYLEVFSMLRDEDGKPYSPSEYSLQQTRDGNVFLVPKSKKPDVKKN
Procedure, shortened: (§1)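 Beas-2B cells (DMEM:F12, 10% FBS) plated 24 h, then exposed to 10 µM compound in DMSO (final ≤0.1%) for 16 h; sulforaphane as positive control. Total RNA extracted, reverse transcribed with random hexamers, GCLM and NQO1 mRNA quantified by TaqMan qRT-PCR, fold change vs DMSO. Representative of 3 independent experiments, quadruplicate wells.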

[2] = molecular target: T1, Nuclear factor erythroid 2-related factor 2 (Homo sapiens); assay: Induction of Nrf2-mediated NQO1 gene expression in human BEAS2B cells at 10 uM after 16 hrs by RT-PCR analysis relative to untreated control; assay type: functional, cell-based; procedure, shortened: as §1
[3] = Cytotoxicity against human BEAS2B cells assessed as cell viability after 24 hrs by MTT assay; assay type: cell-based, BEAS-2B; design: concentration or dose not given beside the values; details: read-out: Activity
Procedure, shortened: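 Beas-2B cells treated with compound or DMSO vehicle (0.1%) for 24 h; MTT (5 mg/ml in serum-free medium) added for the last 4 h, formazan dissolved in DMSO after PBS wash, absorbance read at 570 nm. Viability also checked by trypan blue exclusion.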

Mus musculus [4] = assay: Induction of Nrf2-mediated GCLM gene expression in small intestine of C57BL/6 mouse at 50 mg/kg, po administered as single dose measured after 24 hrs by RT-PCR analysis related to control; assay type: functional
Procedure, shortened: (§2)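 Male C57BL/6 mice (7 weeks, AIN 76A diet; n=4) given a single 50 mg/kg oral gavage of compound, sulforaphane, or vehicle (10% DMSO + 10% Cremophor EL + 80% PBS). Small intestine harvested 24 h later; GCLM and NQO1 mRNA measured by TaqMan qRT-PCR with β-actin normalization.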

Mus musculus [5] = assay: Induction of Nrf2-mediated NQO1 gene expression in small intestine of C57BL/6 mouse at 50 mg/kg, po administered as single dose measured after 24 hrs by RT-PCR analysis related to control; assay type: functional; procedure, shortened: as §2

| SMILES | fold change (FC) [1] | fold change (FC) [2] | viability at 24 h [3] [%] | Activity (Mus musculus [4]) | Activity (Mus musculus [5]) |
| --- | --- | --- | --- | --- | --- |
| COc1ccc(C(=O)/C=C/c2ccccc2)cc1 | 1.9 | 2.8 |  |  |  |
| COc1ccc(C(=O)/C=C/c2ccc(C(F)(F)F)cc2)c(OC)c1OC | 4.1 | 3.9 | 100 |  |  |
| COc1cc(C(=O)/C=C/c2ccc(C(F)(F)F)cc2)cc(OC)c1OC | 4.1 | 3.7 |  |  |  |
| COc1ccc(C(=O)/C=C/c2cccc(C(F)(F)F)c2)cc1 | 2.7 | 2.8 |  |  |  |
| COc1cccc(C(=O)/C=C/c2ccc(C(F)(F)F)cc2)c1 | 2.9 | 3.1 |  |  |  |
| O=C(/C=C/c1ccccc1C(F)(F)F)c1ccccc1 | 5 | 5.3 | 145 | Active | Active |
| COc1ccccc1C(=O)/C=C/c1ccccc1 | 3.6 | 3.2 |  |  |  |
| COc1cccc(C(=O)/C=C/c2ccccc2C(F)(F)F)c1 | 5.6 | 4.3 | 96.6 | Active | Active |
| O=C(/C=C/c1cccc(C(F)(F)F)c1)c1ccccc1 | 3.1 | 2.8 |  |  |  |
| COc1cccc(OC)c1C(=O)/C=C/c1cccc(C(F)(F)F)c1 | 1.8 | 0.6 |  |  |  |
| C[S+]([O-])CCCCN=C=S (stereo not drawn) [SULFORAPHANE] | 2.7 | 3.6 | 97.3 | Active | Active |
| COc1cc(OC)cc(C(=O)/C=C/c2ccccc2[N+](=O)[O-])c1 | 3.4 | 4.1 | 90.9 |  |  |
| COc1ccccc1C(=O)/C=C/c1cccc(C(F)(F)F)c1 | 3.9 | 2.9 |  |  |  |
| COc1ccc(C(=O)/C=C/c2cccc(C(F)(F)F)c2)c(OC)c1OC | 3.6 | 3.2 |  |  |  |
| COc1cccc(OC)c1C(=O)/C=C/c1ccc(C(F)(F)F)cc1 | 1.4 | 0.6 |  |  |  |
| COc1ccc(C(=O)/C=C/c2ccccc2[N+](=O)[O-])cc1 | 4.6 | 4.3 | 93.2 |  |  |
| O=C(/C=C/c1ccc(C(F)(F)F)cc1)c1ccccc1 | 3.1 | 2.9 |  |  |  |
| COc1ccccc1C(=O)/C=C/c1ccccc1[N+](=O)[O-] | 1.9 | 1.4 |  |  |  |
| COc1ccc(OC)c(C(=O)/C=C/c2cccc(C(F)(F)F)c2)c1 | 1.8 | 0.8 |  |  |  |
| COc1ccc(C(=O)/C=C/c2ccccc2)cc1OC | 2.3 | 2.5 |  |  |  |

| SMILES | fold change (FC) [1] | fold change (FC) [2] | viability at 24 h [3] [%] | Activity (Mus musculus [4]) | Activity (Mus musculus [5]) |
| --- | --- | --- | --- | --- | --- |
| COc1ccc(C(=O)/C=C/c2ccccc2C(F)(F)F)c(OC)c1OC | 5.4 | 4.1 | 102 | Active | Active |
| COc1ccc(OC)c(C(=O)/C=C/c2ccccc2[N+](=O)[O-])c1 | 1.7 | 0.7 |  |  |  |
| COc1cc(OC)cc(C(=O)/C=C/c2ccccc2)c1 | 3 | 2.4 |  |  |  |
| COc1ccc(C(=O)/C=C/c2cccc(C(F)(F)F)c2)c(OC)c1 | 4.6 | 4 |  |  |  |
| COc1cccc(OC)c1C(=O)/C=C/c1ccccc1[N+](=O)[O-] | 4.1 | 3.7 | 75.8 |  |  |
| COc1cc(OC)cc(C(=O)/C=C/c2ccccc2C(F)(F)F)c1 | 4 | 3.7 | 87.1 |  |  |
| COc1ccc(OC)c(C(=O)/C=C/c2ccccc2)c1 | 3 | 2.6 |  |  |  |
| COc1ccc(C(=O)/C=C/c2ccccc2)c(OC)c1OC | 2.4 | 2.4 |  |  |  |
| COc1cc(OC)c(C(=O)/C=C/c2ccccc2)c(OC)c1 | 3.1 | 1.8 |  |  |  |
| COc1ccc(C(=O)/C=C/c2ccccc2C(F)(F)F)c(OC)c1 | 5.4 | 4.5 | 105 | Active | Active |
| COc1cc(OC)cc(C(=O)/C=C/c2cccc(C(F)(F)F)c2)c1 | 3.8 | 3.9 | 108 |  |  |
| COc1cccc(OC)c1C(=O)/C=C/c1ccccc1C(F)(F)F | 5.7 | 5.3 | 101 | Active | Active |
| COc1cccc(C(=O)/C=C/c2cccc(C(F)(F)F)c2)c1 | 4.6 | 3.5 | 95.3 |  |  |
| COc1ccc(C(=O)/C=C/c2ccc(C(F)(F)F)cc2)cc1 | 3.5 | 4.6 | 104 |  |  |
| COc1ccc(C(=O)/C=C/c2ccccc2C(F)(F)F)cc1OC | 4.3 | 2.7 |  |  |  |
| COc1ccc(OC)c(C(=O)/C=C/c2ccc(C(F)(F)F)cc2)c1 | 4.1 | 4 | 91.6 |  |  |
| COc1ccc(C(=O)/C=C/c2ccc(C(F)(F)F)cc2)cc1OC | 3.5 | 2.7 |  |  |  |
| COc1ccc(C(=O)/C=C/c2ccccc2[N+](=O)[O-])cc1OC | 2.3 | 2.7 |  |  |  |
| COc1ccc(C(=O)/C=C/c2ccccc2[N+](=O)[O-])c(OC)c1 | 2.7 | 3.3 |  |  |  |
| O=C(/C=C/c1ccccc1)c1ccccc1 | 0.7 | 1.8 |  |  |  |

| SMILES | fold change (FC) [1] | fold change (FC) [2] | viability at 24 h [3] [%] | Activity (Mus musculus [4]) | Activity (Mus musculus [5]) |
| --- | --- | --- | --- | --- | --- |
| COc1cc(C(=O)/C=C/c2ccccc2)cc(OC)c1OC | 0.7 | 0.7 |  |  |  |
| O=C(/C=C/c1ccccc1[N+](=O)[O-])c1ccccc1 | 2.1 | 1.6 |  |  |  |
| COc1cc(C(=O)/C=C/c2cccc(C(F)(F)F)c2)cc(OC)c1OC | 1.7 | 0.8 |  |  |  |
| COc1cccc(C(=O)/C=C/c2ccccc2[N+](=O)[O-])c1 | 2.9 | 2.7 |  |  |  |
| COc1cccc(OC)c1C(=O)/C=C/c1ccccc1 | 2.5 | 1.9 |  |  |  |
| COc1cc(C(=O)/C=C/c2ccccc2C(F)(F)F)cc(OC)c1OC | 3 | 3.1 |  |  |  |
| COc1cc(OC)c(C(=O)/C=C/c2cccc(C(F)(F)F)c2)c(OC)c1 | 1.4 | 0.7 |  |  |  |
| COc1cccc(C(=O)/C=C/c2ccccc2)c1 | 1.5 | 2.4 |  |  |  |
| COc1cc(C(=O)/C=C/c2ccccc2[N+](=O)[O-])cc(OC)c1OC | 1.2 | 0.7 |  |  |  |
| COc1ccc(C(=O)/C=C/c2ccccc2C(F)(F)F)cc1 | 5.4 | 4.6 | 96 | Active | Active |
| COc1ccc(C(=O)/C=C/c2ccccc2)c(OC)c1 | 2.7 | 2.8 |  |  |  |
| COc1ccc(C(=O)/C=C/c2ccccc2[N+](=O)[O-])c(OC)c1OC | 2.9 | 3.3 |  |  |  |
| COc1ccc(C(=O)/C=C/c2ccc(C(F)(F)F)cc2)c(OC)c1 | 5 | 4.8 | 92.6 |  |  |
| COc1ccc(C(=O)/C=C/c2cccc(C(F)(F)F)c2)cc1OC | 4.1 | 2.9 |  |  |  |
| COc1cc(OC)c(C(=O)/C=C/c2ccccc2C(F)(F)F)c(OC)c1 | 4.4 | 4.3 | 145 | Active | Active |
| COc1cc(OC)c(C(=O)/C=C/c2ccc(C(F)(F)F)cc2)c(OC)c1 | 2.4 | 2.4 |  |  |  |
| COc1cc(OC)c(C(=O)/C=C/c2ccccc2[N+](=O)[O-])c(OC)c1 | 2.6 | 2 |  |  |  |
| COc1ccc(OC)c(C(=O)/C=C/c2ccccc2C(F)(F)F)c1 | 4.4 | 2.7 |  |  |  |
| COc1ccccc1C(=O)/C=C/c1ccc(C(F)(F)F)cc1 | 4.3 | 5.4 | 91 |  |  |
